Assays:
[1] = In vitro photoacoustic spectra and signal vs concentration in agar phantom; assay type: physicochemical; settings: in glucose solution 5.5% and serum; spectra 680–970 nm, step 5 nm
Procedure, shortened: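 Dyes were diluted in 5.5% glucose (plus 5% DMSO for the conjugate) or incubated 1 h at RT in human serum (HSA 47.8 g/L). Samples were loaded in PE-100 tubes in 2% agar phantoms and read at 21 MHz, 40 dB gain, persistence 3, 680–970 nm in 5 nm steps. Signals were normalized to diluted India ink. Peak signal was plotted against concentration and slopes (μM−1) compared. Data are mean ± SD.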

[2] = tested on: U-87MG tumors (high αvβ3 expression); assay: In vivo photoacoustic imaging of tumor uptake, U-87MG xenograft; design: species or system BALB/c nu/nu mice; settings: U-87MG tumor bearing mice, n = 5/group
[3] = tested on: tumor, brain, lung, liver, kidneys, heart and spleen; assay: Ex vivo optical imaging of harvested organs and tumors; assay type: in vivo, BALB/c nu/nu mice; settings: 24 h post-injection, 200 nmol i.v., harvested organs, n = 5/group
Procedure, shortened: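 Nude mice bearing s.c. right-flank xenografts (5 million A431 or 2 million U-87MG cells, ~14 days) received 200 nmol test compound or parent dye in 0.2 mL i.v. via the tail vein (n=5/group). At the end, FITC-albumin (100 mg/kg i.v.) was given 5 min before sacrifice. Tumor and organs were excised for optical imaging, with tumor ROIs and no background correction.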

U-87MG tumors = assay: Fluorescence microscopy of U-87MG tumor cryosections; assay type: in vivo, BALB/c nu/nu mice; settings: U-87MG tumors excised 24 h after injection
Procedure, shortened: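 U-87MG tumors were excised 24 h after i.v. test compound or parent dye, with FITC-albumin given 5 min before sacrifice to estimate permeability. Tumors were embedded in OCT, fresh-frozen in ice-cold isopentane, and cryosectioned. Probe and FITC distribution were viewed by fluorescence stereomicroscopy.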

[4] = Absolute fluorescence quantum yield; assay type: physicochemical; settings: Seronorm vs glucose solution
[5] = no reference given, cited from earlier work

## CC1(C)C(/C=C/C=C/C=C/C=C2\N(CCCCS(=O)(=O)O)c3ccc4ccccc4c3C2(C)C)=[N+](CCCCS(=O)(=O)[O-])c2ccc3ccccc3c21 [ICG, Indocyanine green]
[1]
  maximum photoacoustic peak: 800 nm
[2]; 200 nmol i.v. tail vein
  time of peak photoacoustic signal in tumor post-injection: 15 min
[2]; 200 nmol i.v.
  photoacoustic signal reduction at 60 min compared to 15 min: 70%
[3]
  ex vivo optical imaging, organ distribution: accumulated mainly in liver and kidney
U-87MG tumors
  microscopic fluorescence distribution in tumor cryosections: only a patchy and weak signal
[4]
  increase of fluorescence efficiency in Seronorm compared to glucose solution: 5 fold
[5]; in human
  blood half-life: 3 to 5 min
[5]
  photostability: low photostability
  solubility in aqueous media: low solubility in aqueous media with strong tendency to form aggregates
